Columns and labels:
Assay type in all cases: functional
Rattus norvegicus [1] = assay: Percent decrease in Total Low density lipoproteins was determined after intraperitoneal uM/kg; Not significant
Method in brief: (§1)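 Hyperlipidemia induced in male Fischer-344 rats (230-280 g) by Triton WR 1339 in aqueous solution, 200 mg/kg ip. 1 h later the compound (28 or 56 µmol/kg, in saline) or saline alone was given ip; at 56 µmol/kg, dosing was twice in 24 h. After 24 h, aortic blood was drawn for plasma total cholesterol, LDL and triglycerides, expressed as % decrease. 4-6 rats per group; Student's t-test.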

Rattus norvegicus [2] = assay: Percent decrease in Total Triglycerides was determined after intraperitoneal uM/kg; method in brief: as §1
Rattus norvegicus [3] = assay: Percent decrease in Total cholesterol was determined after intraperitoneal uM/kg; method in brief: as §1
Rattus norvegicus [4] = assay: Percent decrease in Total Low density lipoproteins was determined after intraperitoneal administration of a dose of 56 umol/kg; method in brief: as §1
Rattus norvegicus [5] = assay: Percent decrease in Total cholesterol was determined after intraperitoneal administration of a dose of 56 uM/kg; method in brief: as §1
Rattus norvegicus [6] = assay: Percent decrease in Total Triglycerides was determined after intraperitoneal administration of a dose of 56 uM/kg; method in brief: as §1
Rattus norvegicus [7] = assay: Percent decrease in Total Low density lipoproteins was determined after intraperitoneal administration of a dose of 56 uM/kg; method in brief: as §1
Rattus norvegicus [8] = assay: Percent decrease in Total Low density lipoproteins was determined after intraperitoneal uM/kg; method in brief: as §1

**Q.** Which Decrease (Rattus norvegicus [1]) does the source give for CCCOC1(c2ccc(-c3ccccc3)cc2)CN2CCCCC2CO1.Cl (stereo unspecified) here?
**A.** Its Decrease is 17%.

**Q.** What about the Decrease (Rattus norvegicus [2]) of the same molecule?
**A.** Its Decrease is 34%.

**Q.** And the Decrease (Rattus norvegicus [3])?
**A.** Its Decrease is 36%.

**Q.** With CCCOC1(c2ccc(-c3ccccc3)cc2)CN(C)C2CCCCC2O1.Cl (stereo unspecified) as the molecule, how does the Decrease (Rattus norvegicus [2]) read?
**A.** The Decrease was 41%.

**Q.** And the Decrease (Rattus norvegicus [4])?
**A.** The Decrease was 28%.

**Q.** And the Decrease (Rattus norvegicus [3])?
**A.** The Decrease was 50%.

**Q.** For CC(C)(Sc1cc(C(C)(C)C)c(O)c(C(C)(C)C)c1)Sc1cc(C(C)(C)C)c(O)c(C(C)(C)C)c1 [PROBUCOL], which Decrease (Rattus norvegicus [5]) is on record?
**A.** Its Decrease is 18%.

**Q.** What about the Decrease (Rattus norvegicus [6]) of the same molecule?
**A.** Its Decrease is 11%.

**Q.** And the Decrease (Rattus norvegicus [7])?
**A.** Its Decrease is 18%.

**Q.** Which results are given for CCOC1(c2ccc(-c3ccccc3)cc2)CN(C)CCO1.Cl (stereo unspecified)?
**A.** Decrease (Rattus norvegicus [5]): 30%; Decrease (Rattus norvegicus [6]): 39%; Decrease (Rattus norvegicus [7]): 22%

**Q.** What does the source list for CN1CC(O)(c2ccc(-c3ccccc3)cc2)OC2CCCCC21 (stereo unspecified)?
**A.** Decrease (Rattus norvegicus [8]): 51%; Decrease (Rattus norvegicus [2]): 49%; Decrease (Rattus norvegicus [3]): 54%

**Q.** Which Decrease (Rattus norvegicus [8]) does the source give for OC1(c2ccc(-c3ccccc3)cc2)CN2CCCCC2CO1 (stereo unspecified) here?
**A.** Its Decrease is 51%.

**Q.** What about the Decrease (Rattus norvegicus [2]) of the same molecule?
**A.** Its Decrease is 20%.

**Q.** And the Decrease (Rattus norvegicus [3])?
**A.** The Decrease was 22%.

**Q.** For CN1CCOC(O)(c2ccc(-c3ccccc3)cc2)C1.Cl (stereo unspecified), which Decrease (Rattus norvegicus [5]) is on record?
**A.** Its Decrease is 32%.

**Q.** And the Decrease (Rattus norvegicus [6])?
**A.** Its Decrease is 42%.

**Q.** And the Decrease (Rattus norvegicus [7])?
**A.** Its Decrease is 32%.

— ChEMBL document CHEMBL1133122, “Hypocholesterolemic and hypolipidemic activity of some novel morpholine derivatives with antioxidant activity” (J Med Chem, 2000)
